These results are taken from ChEMBL document CHEMBL3813653, “Disulfides with Anti-inflammatory Activity from the Brown Alga Dictyopteris membranacea” (J Nat Prod, 2016).

Calls of active or inactive are those of the source. The rule behind the calls is not given here.

Data set [1] deals with RAW264.7. Nature of the data set: Antiinflammatory activity in mouse RAW264.7 cells assessed as inhibition of LPS-induced nitric oxide production treated 1 hr before LPS challenge measured after 48 hrs by Griess reaction.
In the next data set the test system is Escherichia coli. Description: Antibacterial activity against Escherichia coli NCTC 10418 after 18 hrs by serial dilution method. Type of data set: functional, organism-based. In outline:
(§1)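 Strains grown on nutrient agar for 24 h at 37 °C. Compounds dissolved in DMSO and diluted in Mueller–Hinton broth to a 512 μg/mL starting concentration, then serially diluted in MHB with 10 mg/L Mg2+ and 20 mg/L Ca2+. Final inoculum 5 × 10^5 cfu/mL; 18 h, 37 °C. MIC is the lowest concentration with no growth, confirmed by MTT colour change. DMSO at most 3.125% v/v; triplicate.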

In data set [2] the test system is Staphylococcus aureus. Description: Antibacterial activity against Staphylococcus aureus SA1199B after 18 hrs by serial dilution method. Type of data set: functional, organism-based. In outline:
as §1

Data set [3] deals with Staphylococcus aureus. Description: Antibacterial activity against Staphylococcus aureus EMRSA-15 after 18 hrs by serial dilution method. Type of data set: functional, organism-based. The essentials: as §1
For data set [4], the system named is RAW264.7. Nature of the data set: Cytotoxicity against mouse RAW264.7 cells assessed as cell growth inhibition after 48 hrs by MTT assay. Format: cell-based. The following applies: raw264.7, 48 h. In outline:
(§2)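 RAW 264.7 cells seeded, cultured overnight, and the seeded cell number measured before treatment as control. Cells exposed to various concentrations for 48 h, then MTT at 0.5 mg/mL […]. Cells lysed in 2-propanol with 0.4% HCl; absorbance read at 610 nm. OD normalized to control; one-way ANOVA.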
On the technique in general: Tetrazolium dyes change colour on reduction, which living cells bring about.

Data set [5] has as its system RAW264.7. Description: Antiinflammatory activity in mouse RAW264.7 cells assessed as inhibition of LPS-induced nitric oxide production at 10 ug/ml preincubated for 1 hr followed by LPS stimulation for 48 hrs by Griess assay. Type of data set: functional, cell-based. The essentials:
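RAW 264.7 mouse macrophages in DMEM with 10% heat-inactivated FBS at 37 °C, 5% CO2. Compounds fixed at 10 μg/mL in Carbowax 400 (0.1% v/v final), added 1 h before 100 ng/mL LPS for 48 h. Nitrite in the supernatant measured by Griess reaction (540 nm) against a sodium nitrite standard curve. Controls: 0.1% Carbowax only.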

Data set [6] deals with RAW264.7. Nature of the data set: Cytostatic activity against mouse RAW264.7 cells assessed as cell growth inhibition after 48 hrs by MTT assay. Format: cell-based. Conditions: raw264.7, 48 h. In outline:
as §2

Data set [7] deals with RAW264.7. Description: Antiinflammatory activity in mouse RAW264.7 cells assessed as inhibition of LPS-induced nitric oxide production preincubated for 1 hr followed by LPS stimulation for 48 hrs by Griess assay. Type of data set: functional, cell-based. The essentials: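 Macrophage line RAW 264.7 pretreated 1 h with a range of concentrations (vehicle Carbowax 400, 0.1% v/v final), then given 100 ng/mL LPS for 48 h. Supernatant nitrite read by Griess reaction at 540 nm using a nitrite standard curve. NO normalized to Carbowax-only cells (100%); IC50 is the concentration giving 50% inhibition; four replicates, mean ± SD.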
(The Griess reaction detects nitrite, a stable product of nitric oxide.)

The term IC50 denotes the concentration that gives 50% inhibition. For `C=C([C@H]1CC[C@@](C)(O)[C@@H](Br)C1)[C@H]1[C@H](O)[C@@H]2[C@@H](CC[C@@]2(C)O)C1(C)C`, the 50% inhibitory concentration (IC50) in the data set with RAW264.7 [1] was found to be 2.2 µM.
As to `CCCCCC/C=C/C(=O)CCSSCCC(=O)/C=C/CCCCCC`, the outcome in the data set on Escherichia coli, in the data set with Staphylococcus aureus [2] and in the data set with Staphylococcus aureus [3] was inactive.
`CCCCCCC1CC(=O)CCSS1` (configuration not stated): the outcome with Escherichia coli, with Staphylococcus aureus [2] and with Staphylococcus aureus [3] was inactive. The GI in the data set on RAW264.7 [4] is > 85 µM. Besides, the inhibition result in the data set with RAW264.7 [5] is “Active”. In addition, in the data set with RAW264.7 [6], the “growth inhibition (GI)” value is “Toxic”. Also, the IC50 in the data set with RAW264.7 [7] was 14.2 µM.
Regarding `CCCCCC/C=C/C(=O)CCSSCCC(=O)CC(CCCCCC)SC` (configuration not stated), the outcome with Escherichia coli, in the data set on Staphylococcus aureus [2] and with Staphylococcus aureus [3] was inactive.
For `CCCCCCCCC(=O)CCSSCCC(=O)CCCCCCCC`, the outcome with Escherichia coli, in the data set on Staphylococcus aureus [2] and in the data set with Staphylococcus aureus [3] was inactive.
Turning to `CCCCCCCCC(=O)CCSSCCC(=O)CC(CCCCCC)SC` (configuration not stated), the outcome in the data set with Escherichia coli, in the data set with Staphylococcus aureus [2] and in the data set with Staphylococcus aureus [3] was inactive. Besides, the GI in the data set with RAW264.7 [4] is > 45 µM. In addition, the inhibition entry with RAW264.7 [5] is “Active”. Further, the “growth inhibition (GI)” value in the data set with RAW264.7 [6] is reported as “Toxic”. The IC50 in the data set on RAW264.7 [7] came out at 3.8 µM.
As to `CCCCCC/C=C/C(=O)CCSSCCC(=O)CCCCCCCC`, the outcome with Escherichia coli, in the data set with Staphylococcus aureus [2] and with Staphylococcus aureus [3] was inactive.
